Reference: ChEMBL document CHEMBL1153582, “Expedient solid-phase synthesis of both symmetric and asymmetric diol libraries targeting aspartic proteases” (Bioorg Med Chem Lett, 2009)

What was measured:
Protease = Protease (Human immunodeficiency virus 1, UniProt Q9YQ12); test: Inhibition of HIV1 protease by fluorescence microplate assay
Method in brief: (§1)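 Library products were used as crude material, without purification, for direct in situ screening in a standard fluorescence microplate assay. IC50 was taken from inhibition curves plotted against log inhibitor concentration in nM.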

Plasmepsin I = Plasmepsin I (Plasmodium falciparum, UniProt P39898); test: Inhibition of Plasmodium falciparum plasmepsin-1 in fluorescence microplate assay; method in brief: as §1
Plasmepsin II = Plasmepsin II (Plasmodium falciparum, UniProt P46925); test: Inhibition of Plasmodium falciparum plasmepsin-2 in fluorescence microplate assay; method in brief: as §1
Plasmepsin II, sequence (P46925 whole entry): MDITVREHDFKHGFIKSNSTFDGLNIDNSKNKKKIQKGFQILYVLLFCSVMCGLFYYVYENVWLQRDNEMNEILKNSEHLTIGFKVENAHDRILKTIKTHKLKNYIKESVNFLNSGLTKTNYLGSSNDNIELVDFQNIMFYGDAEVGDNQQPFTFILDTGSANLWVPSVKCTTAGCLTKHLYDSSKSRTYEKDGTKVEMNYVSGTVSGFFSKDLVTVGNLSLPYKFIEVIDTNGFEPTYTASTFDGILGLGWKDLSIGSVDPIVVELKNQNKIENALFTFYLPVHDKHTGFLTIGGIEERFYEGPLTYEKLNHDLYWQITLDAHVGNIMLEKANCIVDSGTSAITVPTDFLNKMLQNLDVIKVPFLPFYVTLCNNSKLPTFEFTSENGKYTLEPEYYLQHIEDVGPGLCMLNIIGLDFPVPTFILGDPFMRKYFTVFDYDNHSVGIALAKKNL

Plasmepsin I, sequence (P39898 whole entry): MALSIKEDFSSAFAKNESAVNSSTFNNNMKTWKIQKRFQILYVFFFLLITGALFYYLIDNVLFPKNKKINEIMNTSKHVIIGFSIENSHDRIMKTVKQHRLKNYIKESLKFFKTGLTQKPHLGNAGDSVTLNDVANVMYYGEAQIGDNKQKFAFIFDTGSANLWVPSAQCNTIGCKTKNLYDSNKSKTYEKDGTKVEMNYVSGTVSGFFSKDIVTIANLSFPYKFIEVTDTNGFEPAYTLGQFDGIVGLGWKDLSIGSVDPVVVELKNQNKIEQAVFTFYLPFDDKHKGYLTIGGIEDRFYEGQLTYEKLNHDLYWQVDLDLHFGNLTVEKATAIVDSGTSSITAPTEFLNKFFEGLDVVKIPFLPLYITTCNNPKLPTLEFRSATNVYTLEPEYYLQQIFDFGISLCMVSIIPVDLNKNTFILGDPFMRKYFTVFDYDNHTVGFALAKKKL
Protease, sequence (Q9YQ12 whole entry): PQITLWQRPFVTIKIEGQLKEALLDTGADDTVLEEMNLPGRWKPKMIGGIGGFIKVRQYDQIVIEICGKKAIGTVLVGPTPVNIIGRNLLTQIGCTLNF

Compound | IC50 (Protease) | IC50 (Plasmepsin I) | IC50 (Plasmepsin II) | Ki (Protease)
O=C(N[C@@H](Cc1ccccc1)[C@@H](O)[C@H](O)[C@H](Cc1ccccc1)NC(=O)c1ccc(F)cc1Cl)c1ccc2c(c1)OCCO2 | > 25 µM | > 25 µM | 11.8 µM | –
CC(C)C[C@H](NC(=O)CC1CCCCC1)[C@@H](O)[C@H](O)[C@H](CC(C)C)NC(=O)CC1CCCCC1 | > 25 µM | 2.64 µM | > 25 µM | –
COc1ccccc1C(=O)N[C@@H](CC(C)C)[C@@H](O)[C@H](O)[C@H](CC(C)C)NC(=O)c1ccccc1OC | 1.31 µM | > 25 µM | > 25 µM | –
O=C(N[C@@H](Cc1ccccc1)[C@@H](O)[C@H](O)[C@H](Cc1ccccc1)NC(=O)c1ccc(F)cc1Cl)c1ccc(F)cc1Cl | 0.395 µM | > 25 µM | > 25 µM | 400 nM
O=C(CC1CCCCC1)N[C@@H](Cc1ccccc1)[C@@H](O)[C@H](O)[C@H](Cc1ccccc1)NC(=O)CC1CCCCC1 | > 25 µM | 4.39 µM | 3.91 µM | –
Cc1ccc(C(=O)N[C@@H](Cc2ccccc2)[C@@H](O)[C@H](O)[C@H](Cc2ccccc2)NC(=O)C2CCOC2)cn1 (some centres undefined) | > 25 µM | > 25 µM | 12.7 µM | –
